# From PubChem BioAssay AID651783 (The Scripps Research Institute Molecular Screening Center, 2012)
# In all, about 2,400 compounds went through this assay and about 2,000 (83%) were called active.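 How the source made its calls: active means activation above a cutoff set at the run's mean compound activation plus 3 SD (cut at about 39% in these data); inactive means the rest.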 So high a share suggests a set chosen from earlier hits. Not all results are given here.
# Biological target: Trace amine-associated receptor 1 (Homo sapiens) (UniProt Q96RJ0)
# Sequence (Q96RJ0 whole entry, looked up): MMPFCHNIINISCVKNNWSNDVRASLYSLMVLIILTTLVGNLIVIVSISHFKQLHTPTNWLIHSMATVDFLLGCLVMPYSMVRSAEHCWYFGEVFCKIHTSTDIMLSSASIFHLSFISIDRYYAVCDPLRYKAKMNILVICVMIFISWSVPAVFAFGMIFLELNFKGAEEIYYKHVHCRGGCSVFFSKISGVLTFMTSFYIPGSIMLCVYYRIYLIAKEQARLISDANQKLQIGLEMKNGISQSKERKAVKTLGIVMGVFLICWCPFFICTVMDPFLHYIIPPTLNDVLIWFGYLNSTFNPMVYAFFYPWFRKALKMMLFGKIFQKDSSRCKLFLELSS
# Assay: activators of TAAR1 calcium signal, triplicate retest – Fluo-8 calcium fluorescence, CHO RD-HGA16 cells, confirmation (AID 651783);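 further: promiscuous G-alpha-16 overexpression reroutes TAAR1 signalling from cAMP to calcium; peak fluorescence divided by basal pre-compound fluorescence per well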
# Settings: CHO RD-HGA16 TAAR1, Fluo-8 calcium fluorescence; at 3 µM; active compounds read high; scaled: DMSO 0%, maximal phenethylamine 100%
# How it was run: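 Signal – Fluo-8 calcium fluorescence, 5 s basal then 140 s kinetic read · Assay system – RD-HGA16 CHO cells co-expressing hTAAR1 and promiscuous Gα16 · Times – Fluo-8 loading 75 min 37 °C and 30 min RT · Dosing – single nominal final dose of 3 µM per compound · Benchmarks – low DMSO wells, high PEA EC100 wells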
row,SMILES,activation
1,COc1cc(OC)c(-n2cc(-c3ccc(Cl)cc3)[nH]c2=O)cc1Cl,117% (active)
2,CCCCc1c(-c2ccc(Cl)cc2)ncn1CCc1ccccc1OC,81% (active)
3,NC(c1ccccc1)c1csc(NC(=O)Nc2cccc(C(F)(F)F)c2)n1 (configuration not stated),61.4% (active)
4,c1ccc2c(c1)C(=NC1CCCCC1)NC2=NC1CCCCC1,90.4% (active)
5,Cc1cc(C)c2cc(C#N)c(N3CCNCC3)nc2c1,90.6% (active)
6,O=C(Cc1ccc(Cl)cc1)NC(=S)Nc1ccccc1O,134% (active)
7,CC(Oc1ccc(Cl)cc1)C(=O)OCC(=O)Nc1ncc(Cl)cc1Cl (configuration not stated),30.3% (inactive)
8,S=C(NCCCc1cnc[nH]1)NCCCN(Cc1ccc(Cl)c(Cl)c1)c1ccc(Br)cn1,58% (active)
9,CCOc1ccc(Br)cc1CSC(=N)N,73.8% (active)
10,Nc1c(C(=O)c2cccs2)sc2nsc(SCCN3CCCCC3)c12,85% (active)
11,COc1cccc(N(CC(=O)N2CCc3ccccc3C2)S(C)(=O)=O)c1,63.4% (active)
12,CCCCC(=O)NNC(=S)NC(=O)C(c1ccccc1)c1ccccc1,152% (active)
13,Cc1ccn2c(=O)c(C(=O)NCCC3=CCCCC3)c(O)nc2c1,106% (active)
14,CCCCCCCCCCOC(=O)Cn1c(COc2ccc(C)cc2)[n+](C)c2ccccc21,109% (active)
15,Cc1ccc(Sc2cc(N3CCOCC3)nc(-c3ccccc3)n2)cc1,19.1% (inactive)
16,Nc1nnn(CC(=O)N/N=C/c2ccccc2)n1,61.6% (active)
17,CC(C)(C)CC(=O)Nc1nc(C(N)Cc2ccc(C(F)(F)F)cc2)cs1 (configuration not stated),99% (active)
18,Oc1ccc2ccc3cccc[n+]3c2c1,60.5% (active)
19,COc1ccc2c(c1)OC(O)(C(F)(F)C(F)F)CC2=O (configuration not stated),38.7% (active)
20,O=C(CCCN=C1NS(=O)(=O)c2ccccc21)OCC(=O)c1ccc(F)c(F)c1,83.8% (active)
21,CC(=O)Oc1ccc(Cn2c(C)c(C(=O)NCc3ccc(C#N)cc3)sc2=O)cc1,113% (active)

row,SMILES,activation
1,COc1ccc(Cl)cc1C(=O)NNC(=S)NC(=O)/C=C/c1ccco1,108% (active)
2,COc1ccc(C(=O)NNC(=S)NC(=O)c2ccccc2)cc1,127% (active)
3,c1ccc(C2CNCc3c2ccc2ccccc32)cc1 (configuration not stated),88.2% (active)
4,Cc1cc(=O)oc2c(C)c(OCC(=O)NCCN3CCOCC3)ccc12,2.28% (inactive)
5,CCc1ccccc1S(=O)(=O)Cc1ccc(C(=O)NCCc2ccccc2)o1,78.3% (active)
6,Cc1ccccc1NC(=S)NC(=O)Cc1ccc(Cl)cc1,85.2% (active)
7,Cn1c(=O)c(=O)n(C)c2cc(S(=O)(=O)NCCc3ccccc3)ccc21,98.3% (active)
8,O=C(NCCc1ccccc1)/C(=C\c1ccc([N+](=O)[O-])cc1)NC(=O)c1ccccc1,34.4% (inactive)
9,COc1cc(OC)cc(C(=O)N[C@H](C(=O)OCC(=O)NC(C)c2ccccc2)C(C)C)c1 (some centres not stated),41.1% (active)
10,Fc1ccc(NC(=S)N2CCc3[nH]c4ccccc4c3C2)cc1,32.8% (inactive)
11,Cc1cccc(NC(=O)C(C)N2C(=O)C3C4CC(C(Br)C4Br)C3C2=O)c1 (configuration not stated),33.9% (inactive)
12,Cc1ccc(Cl)cc1N1CCN(C(=O)c2cccc3c(=O)c(C)c(-c4ccccc4)oc23)CC1,113% (active)
13,CSc1nc(N)c(C#N)c(-c2ccccc2Cl)c1C#N,58.5% (active)
14,CCCC1CCC(=NNC(=S)NCCc2ccccc2)CC1 (configuration not stated),73.7% (active)
15,Cc1ccc(S(=O)(=O)N(CC(=O)N2CCc3ccccc3C2)c2cccc(Cl)c2)cc1,56.1% (active)
16,O=C(Nc1ccccc1)Nc1nnc(COc2ccccc2F)s1,71.7% (active)
17,c1ccc2c(c1)OCC(CNc1ncnc3nc[nH]c13)O2 (configuration not stated),210% (active)
18,O=C(N[C@H](C(=O)N1CCC[C@H]1C(=O)NCCc1ccccc1Cl)c1ccccc1)c1ccccc1,83.6% (active)
19,CCC(c1nnnn1Cc1ccco1)N(CCc1ccccc1)Cc1cc2cccc(C)c2[nH]c1=O (configuration not stated),50.2% (active)
20,Cc1ccc(O)c(NC(=S)NC(=O)COc2ccc(Br)cc2)c1,129% (active)
21,CN(C)c1ccc(/C=C2\NC(=S)N(Cc3ccccc3)C2=O)cc1,51.1% (active)

row,SMILES,activation
1,NC[C@H](Cc1ccccc1)NCCc1cc(C(F)(F)F)cc(C(F)(F)F)c1,55.9% (active)
2,CCCSc1nc2c(c(=O)n(C)c(=O)n2C)n1Cc1ccc(C)cc1,61% (active)
3,CCCCCC(=O)NC(=S)NNC(=O)c1ccc([N+](=O)[O-])cc1,113% (active)
4,O=C(c1noc2c1CCCC2)N1CCc2ccccc2C1,68% (active)
5,N#Cc1ccc(OCCCN2CCC(C(O)(c3ccccc3)c3ccccc3)CC2)c(F)c1,36.6% (inactive)
6,OC(CNCCc1ccc(Cl)cc1Cl)COc1ccccc1 (configuration not stated),87.4% (active)
7,O=C1CCCN2N=C(SCC(=O)Nc3ccc(Br)cc3)SC2=N1,55.6% (active)
8,CCCc1cc(C(=O)Nc2ccc(C(=O)OC)cc2)cs1,1.29% (inactive)
9,Cc1ccccc1-c1nc(CS(=O)(=O)CC(=O)N2CCc3ccccc3C2)c(C)o1,68.7% (active)
10,CN(C(=O)CN(CCO)CC(=O)N(C)C(C)(C)Cc1ccccc1)C(C)(C)Cc1ccccc1,101% (active)
11,S=C(Nc1ccc(Br)cc1)NC1CCN(Cc2ccccc2)CC1,62.4% (active)
12,O=C(Nc1cccc(NC(=O)c2ccc(Br)cc2)c1)c1ccccc1,5.69% (inactive)
13,CCc1c(-c2ccccc2OC)ncn1CCc1ccccc1OC,82.6% (active)
14,COc1ccc(OC)c(NC(=S)N2CCc3ccccc3C2)c1,87.5% (active)
15,COc1ccc(CC(N)c2csc(NC(=O)Cc3ccccc3)n2)cc1 (configuration not stated),57.8% (active)
16,Cc1cc2nc3c(=O)[nH]c(=O)nc-3n(C[C@H](O)[C@H](O)[C@H](O)CO)c2cc1C,121% (active)
17,O=C(Nc1ccncc1)Nc1ccc(F)cc1,83.6% (active)
18,O=C1C=C(c2ccc(Cl)cc2)C(=O)N1Nc1ccccc1,58.5% (active)
19,CCCn1c(O)c(CN2CCCC(C)C2)c(C)c(C#N)c1=O (configuration not stated),85% (active)
20,CCCc1ccc(OCC(=O)NNC(=S)NC(=O)c2ccco2)cc1,93.8% (active)
